According to ChEMBL document CHEMBL3297735, “Optimization of troglitazone derivatives as potent anti-proliferative agents: towards more active and less toxic compounds” (Eur J Med Chem, 2014):

Assays:
[1] = Toxicity in BALBc/AnNHsd mouse assessed as mortality at 34 mg/kg, iv relative to control; type: organism-based; design: dose 34 mg/kg, route intravenous; conditions: in vivo
[2] = test system: HCT-116; assay: Cytotoxicity against human HCT116 cells assessed as cell viability at 10 uM after 72 hrs by MTS assay in presence of 10% fetal calf serum relative to control; type: functional; conditions: HCT-116, 72 h, read-out: Activity
[3] = test system: MCF7; assay: Cytotoxicity against human MCF7 cells assessed as cell viability at 10 uM after 72 hrs by MTS assay in presence of 10% fetal calf serum relative to control; type: functional; conditions: MCF7, 72 h, read-out: Activity
How it was run: (§1)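 Cells were grown in RPMI with L-glutamine, 10% FCS, penicillin/streptomycin and fungizone at 37 °C under 5% CO2. Wells were seeded with 1900 cells for MCF-7 or 1300 cells for MDA-MB-231. After 24 h, compound was added from a 10 mM DMSO stock (final DMSO 1%) for 72 h, with DMSO-only controls. Viable cells were read by MTS at 490 nm and expressed as % of untreated. Mean ± SEM, N = 3.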

[4] = test system: MDA-MB-231; assay: Cytotoxicity against human MDA-MB-231 cells assessed as cell viability at 10 uM after 72 hrs by MTS assay in presence of 10% fetal calf serum relative to control; type: functional; conditions: MDA-MB-231, 72 h, read-out: Activity; how it was run: as §1
[5] = Cytotoxicity against human MDA435 cells assessed as cell viability at 10 uM after 72 hrs by MTS assay in presence of 10% fetal calf serum relative to control; type: functional; conditions: MDA-MB-435, 72 h, read-out: Activity
[6] = Cytotoxicity against human MiaPaCa cells assessed as cell viability at 10 uM after 72 hrs by MTS assay in presence of 10% fetal calf serum relative to control; type: functional; conditions: MIA PaCa-2, 72 h, read-out: Activity
[7] = test system: HepG2; assay: Cytotoxicity against human HepG2 cells assessed as cell viability at 10 uM after 72 hrs by MTS assay in presence of 10% fetal calf serum relative to control; type: functional; conditions: HepG2, 72 h, read-out: Activity
[8] = test system: PC-3; assay: Cytotoxicity against human PC3 cells assessed as cell viability at 10 uM after 72 hrs by MTS assay in presence of 10% fetal calf serum relative to control; type: functional; conditions: PC-3, 72 h, read-out: Activity
[9] = test system: LNCaP; assay: Cytotoxicity against human LNCAP cells assessed as cell viability at 10 uM after 72 hrs by MTS assay in presence of 10% fetal calf serum relative to control; type: functional; conditions: read-out: Activity
[10] = Cytotoxicity against human hepatocytes assessed as cell viability at 100 uM after 90 mins by MTT assay relative to control; type: cell-based, Hepatocyte; conditions: read-out: Activity
How it was run: (§2)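 Cryopreserved human hepatocytes were plated at 0.1 × 10⁶ cells/well and exposed to compound for 90 min. MTT was then added for 30 min at 37 °C, plates were centrifuged, and formazan was dissolved in DMSO. Absorbance was read at 595 nm. Surviving cells are expressed as % of non-treated cells ± SEM.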

[11] = Cytotoxicity against human hepatocytes assessed as cell viability at 200 uM after 90 mins by MTT assay relative to control; type: cell-based, Hepatocyte; conditions: read-out: Activity; how it was run: as §2
[12] = Acute toxicity in iv dosed BALBc/AnNHsd mouse; type: organism-based; conditions: in vivo
How it was run: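 Acute toxicity run in female BALBc/AnNHsd mice given the compounds by intravenous injection. The read-out was the maximum tolerated dose (MTD). Compounds were dissolved in a mixture of solvents, and the top dose was capped by solubility in that mixture.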

[13] = test system: Mus musculus; assay: Toxicity in BALBc/AnNHsd mouse assessed as mortality at 65.5 mg/kg, iv; type: organism-based; design: dose 65.5 mg/kg, route intravenous; conditions: in vivo
[14] = test system: Mus musculus; assay: Toxicity in BALBc/AnNHsd mouse assessed as behavioral changes at 65.5 mg/kg, iv; type: organism-based; design: dose 65.5 mg/kg, route intravenous; conditions: in vivo
[15] = test system: Mus musculus; assay: Toxicity in BALBc/AnNHsd mouse assessed as change in body weight at 65.5 mg/kg, iv measured on day 1 (reference value: 17.67 +/- 0.33 g); type: organism-based; design: dose 65.5 mg/kg, route intravenous; conditions: in vivo
How it was run: (§3)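 Acute toxicity was assessed in female BALBc/AnNHsd mice after intravenous injection of compound in a solvent mixture, to estimate the maximum tolerated dose.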

[16] = test system: Mus musculus; assay: Toxicity in BALBc/AnNHsd mouse assessed as change in body weight at 65.5 mg/kg, iv measured on day 2 (reference value: 19 +/- 1 g); type: organism-based; design: dose 65.5 mg/kg, route intravenous; conditions: in vivo; how it was run: as §3
[17] = test system: Mus musculus; assay: Toxicity in BALBc/AnNHsd mouse assessed as change in body weight at 65.5 mg/kg, iv measured on day 15 (reference value: 18.33 +/- 0.33 g); type: organism-based; design: dose 65.5 mg/kg, route intravenous; conditions: in vivo; how it was run: as §3
[18] = test system: Mus musculus; assay: Toxicity in BALBc/AnNHsd mouse assessed as change in organ morphology at 65.5 mg/kg, iv; type: organism-based; design: dose 65.5 mg/kg, route intravenous; conditions: in vivo
[19] = test system: MCF7; assay: Cytotoxicity against human MCF7 cells after 24 hrs by CellTiterGlo assay in presence of 1% fetal calf serum; type: functional, cell-based; conditions: MCF7, 24 h
How it was run: (§4)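 MCF-7 was maintained in phenol red DMEM and MDA-MB-231 in L-15. Cells were seeded in 6-well plates at 8.10⁴ cells/well in medium with 10% FCS and 2 mM L-glutamine. Medium was then switched to 1% FCS with 2 mM L-glutamine for treatment, with 0.1% DMSO controls. Cells were washed, trypsinized and counted with CellTiter-Glo luminescence. Each treatment was run in triplicate, and IC50 was taken as the concentration halving viable cells.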

[20] = test system: MDA-MB-231; assay: Cytotoxicity against human MDA-MB-231 cells after 24 hrs by CellTiterGlo assay in presence of 1% fetal calf serum; type: functional, cell-based; conditions: MDA-MB-231, 24 h; how it was run: as §4
[21] = test system: Mus musculus; assay: Toxicity in BALBc/AnNHsd mouse assessed as mortality at 64.6 mg/kg, iv; type: organism-based; design: dose 64.6 mg/kg, route intravenous; conditions: in vivo
[22] = test system: Mus musculus; assay: Toxicity in BALBc/AnNHsd mouse assessed as behavioral changes at 34 mg/kg, iv; type: organism-based; design: dose 34 mg/kg, route intravenous; conditions: in vivo; how it was run: as §3
[23] = test system: Mus musculus; assay: Toxicity in BALBc/AnNHsd mouse assessed as change in body weight at 34 mg/kg, iv measured between day 1 and day 15 (reference value: 18 +/- 1 g); type: organism-based; design: dose 34 mg/kg, route intravenous; conditions: in vivo; how it was run: as §3
[24] = test system: Mus musculus; assay: Toxicity in BALBc/AnNHsd mouse assessed as change in organ morphology at 34 mg/kg, iv; type: organism-based; design: dose 34 mg/kg, route intravenous; conditions: in vivo; how it was run: as §3

Compound: Cc1c(C)c2c(c(C)c1O)CCC(C)(COc1ccc(/C=C3\SC(=O)NC3=O)cc1)O2 (stereo not drawn)
- mortality [1]: > 50%
- viability at 10 µM [2]: 88%
- viability at 10 µM [3]: 84%
- viability at 10 µM [4]: 69.3%
- viability at 10 µM [5]: 73.1%
- viability at 10 µM [6]: 95%
- viability at 10 µM [7]: 82.3%
- viability at 10 µM [8]: 83.1%
- viability at 10 µM [9]: 85.4%
- viability at 1.5 h, 100 µM [10]: 62.8%
- viability at 1.5 h, 200 µM [11]: 43.1%
- MTD [12]: 34 mg/kg

Compound: Cc1c(C)c2c(c(C)c1CCCCCCN)CCC(C)(COc1ccc(/C=C3\SC(=O)N(C)C3=O)cc1)O2.O=C(O)C(F)(F)F (racemic)
- Activity [13]: Non-toxic
- Activity [14]: Non-toxic
- Activity [15]: 17.67 g
- Activity [16]: 19 g
- Activity [17]: 18.5 g
- Activity [18]: Non-toxic
- viability at 10 µM [2]: 0%
- viability at 10 µM [3]: 0%
- viability at 10 µM [4]: 0%
- viability at 10 µM [5]: 0%
- viability at 10 µM [6]: 0%
- viability at 10 µM [7]: 0%
- viability at 10 µM [8]: 7.7%
- viability at 10 µM [9]: 11.6%
- viability at 1.5 h, 100 µM [10]: 82.6%
- viability at 1.5 h, 200 µM [11]: 82.7%
- IC50 [19]: 6.1 µM
- IC50 [20]: 6.7 µM
- MTD [12]: 65.5 mg/kg

Compound: Cc1c(C)c2c(c(C)c1CCCCCCN)CCC(C)(COc1ccc(/C=C3\SC(=O)NC3=O)cc1)O2.O=C(O)C(F)(F)F (racemic)
- Activity [21]: Toxic
- Activity [22]: Non-toxic
- Activity [23]: 21.5 g
- Activity [24]: Non-toxic
- viability at 10 µM [2]: 6.9%
- viability at 10 µM [3]: 2.7%
- viability at 10 µM [4]: 7.6%
- viability at 10 µM [5]: 35.2%
- viability at 10 µM [6]: 5.9%
- viability at 10 µM [7]: 12.9%
- viability at 10 µM [8]: 60.1%
- viability at 10 µM [9]: 46.8%
- viability at 1.5 h, 100 µM [10]: 83.2%
- viability at 1.5 h, 200 µM [11]: 79.9%
- IC50 [19]: 3.6 µM
- IC50 [20]: 1.5 µM
- MTD [12]: 34 mg/kg
